Results taken from PubChem BioAssay AID623937 (The Scripps Research Institute Molecular Screening Center, 2012).
“And” between values parts separate entries of the source, which are not always exact repeats. Equal values may be shown once. The source made the active and inactive calls.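 The calls were made as follows: active = Chi band cutting by RecBCD reduced more than twofold versus the solvent-only control; inactive = reduction of twofold or less versus solvent-only control.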

Molecular target: RecBCD enzyme subunit RecC (Escherichia coli (strain K12)) + RecBCD enzyme subunit RecB (Escherichia coli (strain K12)) (UniProt P07648+P08394)
Test: RecBCD helicase and Chi cutting inhibitors, late-stage follow-up, counter-screen for AddAB inhibitor project, biochemical, radioactive gel readout, single concentration (AID 623937)
Details: purified RecBCD, 32P DNA gel autoradiography, at 50 µM
Outline: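 Material: purified E. coli RecBCD; quantity: 0.15 nM RecBCD; signal: Agarose gel separation of labeled DNA products; medium: reaction mix containing 5 mM ATP; times: enzyme reaction for 1 min at 37 °C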

RecBCD enzyme subunit RecC (Escherichia coli (strain K12)) + RecBCD enzyme subunit RecB (Escherichia coli (strain K12)), sequence (P07648 whole entry, looked up): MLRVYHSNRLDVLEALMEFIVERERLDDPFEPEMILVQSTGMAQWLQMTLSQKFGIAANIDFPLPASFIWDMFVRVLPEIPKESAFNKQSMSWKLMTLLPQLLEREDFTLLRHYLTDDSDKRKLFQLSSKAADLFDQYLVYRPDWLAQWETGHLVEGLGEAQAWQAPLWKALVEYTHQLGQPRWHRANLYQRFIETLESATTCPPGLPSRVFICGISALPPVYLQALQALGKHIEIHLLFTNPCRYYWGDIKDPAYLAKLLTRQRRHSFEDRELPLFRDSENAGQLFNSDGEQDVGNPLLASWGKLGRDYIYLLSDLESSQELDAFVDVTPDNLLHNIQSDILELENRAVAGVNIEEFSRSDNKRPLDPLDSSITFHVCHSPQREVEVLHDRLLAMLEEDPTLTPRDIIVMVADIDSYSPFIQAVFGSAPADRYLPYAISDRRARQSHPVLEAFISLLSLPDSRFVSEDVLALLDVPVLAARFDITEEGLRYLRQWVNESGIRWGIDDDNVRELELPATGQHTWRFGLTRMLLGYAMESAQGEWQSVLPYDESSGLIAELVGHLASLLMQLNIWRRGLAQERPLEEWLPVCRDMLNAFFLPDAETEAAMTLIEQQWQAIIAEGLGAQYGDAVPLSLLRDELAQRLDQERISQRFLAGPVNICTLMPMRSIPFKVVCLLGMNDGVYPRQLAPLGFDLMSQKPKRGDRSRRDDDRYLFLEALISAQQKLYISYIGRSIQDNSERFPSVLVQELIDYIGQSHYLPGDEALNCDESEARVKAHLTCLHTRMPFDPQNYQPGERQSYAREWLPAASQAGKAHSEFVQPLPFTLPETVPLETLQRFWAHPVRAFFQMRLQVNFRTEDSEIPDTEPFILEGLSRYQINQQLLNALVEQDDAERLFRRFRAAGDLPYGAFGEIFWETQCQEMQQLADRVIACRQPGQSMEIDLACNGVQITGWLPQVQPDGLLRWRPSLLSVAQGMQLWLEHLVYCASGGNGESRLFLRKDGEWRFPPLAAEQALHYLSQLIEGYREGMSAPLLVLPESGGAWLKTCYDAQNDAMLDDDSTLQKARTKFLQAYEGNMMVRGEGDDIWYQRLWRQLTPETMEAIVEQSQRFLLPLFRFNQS
RecBCD enzyme subunit RecC (Escherichia coli (strain K12)) + RecBCD enzyme subunit RecB (Escherichia coli (strain K12)), sequence (P08394 whole entry, looked up): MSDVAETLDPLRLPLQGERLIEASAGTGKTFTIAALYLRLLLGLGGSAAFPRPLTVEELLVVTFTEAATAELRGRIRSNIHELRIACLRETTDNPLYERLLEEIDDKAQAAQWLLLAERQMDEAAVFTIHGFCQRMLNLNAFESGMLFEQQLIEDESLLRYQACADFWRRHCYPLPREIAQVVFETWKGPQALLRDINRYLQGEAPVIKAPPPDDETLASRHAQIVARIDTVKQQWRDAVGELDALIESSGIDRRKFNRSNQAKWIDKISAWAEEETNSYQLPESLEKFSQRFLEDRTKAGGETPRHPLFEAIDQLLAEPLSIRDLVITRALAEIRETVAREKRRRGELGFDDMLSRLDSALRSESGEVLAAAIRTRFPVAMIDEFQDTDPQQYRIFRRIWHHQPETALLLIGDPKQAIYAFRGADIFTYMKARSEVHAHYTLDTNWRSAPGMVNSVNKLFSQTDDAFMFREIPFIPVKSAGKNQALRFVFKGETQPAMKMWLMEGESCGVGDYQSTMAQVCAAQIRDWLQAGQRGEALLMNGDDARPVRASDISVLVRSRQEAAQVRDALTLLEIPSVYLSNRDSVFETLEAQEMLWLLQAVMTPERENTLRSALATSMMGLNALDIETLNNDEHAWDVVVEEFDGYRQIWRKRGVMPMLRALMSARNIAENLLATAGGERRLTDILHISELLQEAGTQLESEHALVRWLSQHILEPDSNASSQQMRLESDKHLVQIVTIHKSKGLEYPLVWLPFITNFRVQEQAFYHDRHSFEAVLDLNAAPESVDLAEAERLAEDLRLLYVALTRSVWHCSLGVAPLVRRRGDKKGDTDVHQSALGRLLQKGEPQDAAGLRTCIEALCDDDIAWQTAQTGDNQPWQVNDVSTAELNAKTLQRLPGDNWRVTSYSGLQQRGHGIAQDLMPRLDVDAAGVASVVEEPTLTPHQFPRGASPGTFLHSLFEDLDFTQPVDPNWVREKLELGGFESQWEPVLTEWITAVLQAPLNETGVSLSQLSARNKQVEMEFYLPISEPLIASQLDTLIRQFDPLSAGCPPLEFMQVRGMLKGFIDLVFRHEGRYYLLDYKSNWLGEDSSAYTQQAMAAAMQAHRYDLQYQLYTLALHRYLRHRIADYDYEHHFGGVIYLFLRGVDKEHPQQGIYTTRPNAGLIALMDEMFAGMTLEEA

| Compound | fold reduction of Chi cutting |
| --- | --- |
| C=CCn1c(Sc2ncc([N+](=O)[O-])s2)n[nH]c1=O | < 2 (inactive) |
| CCn1cc(C(=O)O)c(=O)c2cnc(N3CCN(C(=S)NC(=O)c4cccnc4)CC3)nc21 | < 2 (inactive) |
| N#Cc1c(NC(=O)C2CC=CCC2C(=O)O)sc2c1CCC2 (stereo not drawn) | < 2 (inactive) |
| CCn1cc(C(=O)O)c(=O)c2cnc(N3CCN(C(=S)NC(C)c4ccccc4)CC3)nc21 (stereo not drawn) | < 2 (inactive) |
| CC1(C)Cc2c(sc(NC(=O)c3ccco3)c2C#N)CO1 | < 2 (inactive) |
| Cc1ccc(C(=O)Nc2sc3c(c2C#N)CCC3)o1 | < 2 (inactive) |
| N#Cc1c(NC(=O)c2ccc(-c3ccccc3[N+](=O)[O-])o2)sc2c1CCCC2 | < 2 (inactive) |
| N#Cc1c(NC(=O)c2ccco2)sc2c1CCC2 | < 2 (inactive) |
| CC1CCc2c(sc(NC(=O)c3ccc([N+](=O)[O-])o3)c2C#N)C1 (stereo not drawn) | < 2 (inactive) |
| CCn1cc(C(=O)O)c(=O)c2cnc(N3CCN(C(=S)Nc4ccc(F)cc4)CC3)nc21 | > 2 |
| Cc1ccc2nc(/C(C#N)=C\c3ccc([N+](=O)[O-])o3)[nH]c2c1 | > 2 |
| CCn1cc(C(=O)O)c(=O)c2cnc(N3CCN(C(=S)NC(=O)c4ccccc4Cl)CC3)nc21 | < 2 (inactive) |
| O=C(OCC(=O)c1cccs1)c1ccc([N+](=O)[O-])o1 | < 2 (inactive) |
| CCn1cc(C(=O)O)c(=O)c2cnc(N3CCN(C(=S)Nc4ccccc4)CC3)nc21 | > 2 |
| O=C(Nc1ncccn1)c1ccc([N+](=O)[O-])o1 | > 2 |
| N#Cc1c(NC(=O)c2ccc([N+](=O)[O-])o2)sc2c1CCC2 | > 2 |
| Cc1cccnc1NC(=O)c1ccc([N+](=O)[O-])o1 | < 2 (inactive) |
| CCn1cc(C(=O)O)c(=O)c2cnc(N3CCN(C(=S)NC)CC3)nc21 | < 2 (inactive) |
| CCn1cc(C(=O)O)c(=O)c2cnc(N3CCN(C(=S)NC(=O)c4ccco4)CC3)nc21 | < 2 (inactive) |
| CCn1cc(C(=O)O)c(=O)c2cnc(N3CCN(C(=S)Nc4ccccc4OC)CC3)nc21 | < 2 (inactive) |
| N#Cc1c(NC(=O)c2ccccc2)sc2c1CCC2 | < 2 (inactive) |
| NC(=O)c1ccsc1NC(=O)COC(=O)c1ccc([N+](=O)[O-])o1 | < 2 (inactive) |
| CC(=O)Nc1ccc2nc(NC(=O)c3ccc([N+](=O)[O-])o3)sc2c1 | < 2 (inactive) |
| CCn1cc(C(=O)O)c(=O)c2cnc(N3CCN(C(=S)NC4CC5CCC4C5)CC3)nc21 (stereo not drawn) | > 2 |

| Compound | fold reduction of Chi cutting |
| --- | --- |
| Nc1c(NC(=O)c2ccc([N+](=O)[O-])o2)sc2c1CCCC2 | > 2 |
| CCn1cc(C(=O)O)c(=O)c2cnc(N3CCN(C(=S)Nc4ccccc4C)CC3)nc21 | < 2 (inactive) |
| N#Cc1c(NC(=O)c2ccccc2C(=O)O)sc2c1CCCC2 | > 2 |
| N#Cc1c(NC(=O)c2cccc(F)c2)sc2c1CCCC2 | > 2 |
| CC1CCc2c(sc(NC(=O)c3ccc([N+](=O)[O-])o3)c2N)C1 (stereo not drawn) | > 2 |
| CCn1cc(C(=O)O)c(=O)c2cnc(N3CCN(C(=S)Nc4ccccc4Cl)CC3)nc21 | > 2 |
| CCn1cc(C(=O)O)c(=O)c2cnc(N3CCN(C(=S)Nc4ccccc4C(F)(F)F)CC3)nc21 | > 2 and < 2 (inactive) |
| O=C(Nc1ccc(N2CCOCC2)cc1)c1ccc([N+](=O)[O-])o1 | < 2 (inactive) |
| CCn1cc(C(=O)O)c(=O)c2cnc(N3CCN(C(=S)Nc4ccc(Cl)cc4)CC3)nc21 | < 2 (inactive) |
| N#Cc1c(NC(=O)c2ccc([N+](=O)[O-])o2)sc2c1CCCC2 | < 2 (inactive) |
| CCn1cc(C(=O)O)c(=O)c2cnc(N3CCN(C(=S)Nc4ccc5c(c4)OCO5)CC3)nc21 | < 2 (inactive) |
| CCn1cc(C(=O)O)c(=O)c2cnc(N3CCNCC3)nc21 | < 2 (inactive) |
| CCn1cc(C(=O)O)c(=O)c2cnc(N3CCN(C(=S)Nc4cccc(C(F)(F)F)c4)CC3)nc21 | < 2 (inactive) |
| C=CCNC(=S)N1CCN(c2ncc3c(=O)c(C(=O)O)cn(CC)c3n2)CC1 | < 2 (inactive) |
| N#Cc1c(NC(=O)c2cnccn2)sc2c1CCCC2 | < 2 (inactive) |
| CCn1cc(C(=O)O)c(=O)c2cnc(N3CCN(C(=S)Nc4ccccc4F)CC3)nc21 | < 2 (inactive) |
| O=C(Nc1cccc(NC(=O)c2ccccc2Cl)c1)c1ccc([N+](=O)[O-])o1 | > 2 |
| CCn1cc(C(=O)O)c(=O)c2cnc(N3CCN(C(=O)Nc4ccccc4)CC3)nc21 | > 2 |
| CCn1cc(C(=O)O)c(=O)c2cnc(N3CCN(C(=S)Nc4ccc5c(c4)OCCO5)CC3)nc21 | > 2 |
| CCn1cc(C(=O)O)c(=O)c2cnc(N3CCN(C(=S)NC(=O)c4cccc(C)c4)CC3)nc21 | > 2 |
| CCn1cc(C(=O)O)c(=O)c2cnc(N3CCN(C(=S)NCc4ccccc4)CC3)nc21 | < 2 (inactive) |
| O=C(NCc1cccnc1)c1ccc([N+](=O)[O-])o1 | < 2 (inactive) |
| Cc1ccc(C(=O)Nc2sc3c(c2C#N)CCCCC3)o1 | < 2 (inactive) |
| Cc1sc(NC(=O)c2ccc(Br)o2)c(C#N)c1C | < 2 (inactive) |
